In the library only some 2.2% were active in any assay of this set; here they are far more common.
PERK inh = blocks human PERK kinase. CHO PERK-DD fusion, SEAP luminescence translation reporter. Q9NZJ5. inhibition, % at 5.6 µM. 220,000 tested, 0.17% active;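 active = inhibition above the mean inhibition of all tested compounds plus 3 SD, set separately per screening campaign, cut at about 2.9% in these data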;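 also: PERK kinase domain activated by AP20187 dimerizer at 100 nM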
p97 inhibitor = inhibitors of human p97 ATPase; inhibition, % at 8 µM; 220,000 tested, 0.42% active; recombinant p97 ATPase, Kinase-Glo ATP luminescence, 3 h; P55072; in the data active = inhibition above about 15%
eIF4E 4G PPI = inhibitors of eIF4E and eIF4G interaction in translation initiation. P63073+Q04637. TR-FRET eIF4E-eIF4GI(517-606) binding, 2 h. inhibition, % at 21.7 µM. 220,000 tested, 0.37% active. AID 782;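 active = inhibition above about 30%, limit read from the data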
Hck-Nef inh = blocks Nef-activated human Hck kinase; AID 463187; inhibition, % at 20 µM; 220,000 tested, 0.68% active; P08631; Recombinant Hck-YEEI plus Nef, Z-Lyte FRET kinase assay;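 active = Hck-Nef kinase inhibition above about 50%, limit read from the data; inactive = inhibition below that limit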
Biofilm kill mix = mixture kills Candida albicans biofilm cells | C. albicans biofilm persisters + clotrimazole, fluorescence viability; primary screen in compound mixtures of four per well | 120,000 tested, 0.02% active | inhibition, % at 7.6 µM;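 active = inhibition above 30.3% in the primary screen of four-compound pools, then above 30% when the compound was retested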;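 also: compounds exposed to preformed 24 h biofilms for 48 h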
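Probe or stimulus – Clotrimazole 50 µg/mL co-treatment · System – C. albicans biofilms · Schedule – 24 h biofilm formation, then 48 h compound exposure, 37 °C · Evaluation – percent inhibition of biofilm viability · Technique – 2-h Alamar Blue fluorescence, 535/590 nm excitation/emission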
14-3-3 Bad inh = disrupts binding of bovine 14-3-3 zeta to phospho-Bad peptide; P63103; TR-FRET 14-3-3zeta/Dy647-pBad peptide displacement, 1 h; inhibition, % at 21.7 µM; 220,000 tested, 0.71% active;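 active = inhibition above about 70%, limit read from the data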
Target sequence (P63103 whole entry, looked up): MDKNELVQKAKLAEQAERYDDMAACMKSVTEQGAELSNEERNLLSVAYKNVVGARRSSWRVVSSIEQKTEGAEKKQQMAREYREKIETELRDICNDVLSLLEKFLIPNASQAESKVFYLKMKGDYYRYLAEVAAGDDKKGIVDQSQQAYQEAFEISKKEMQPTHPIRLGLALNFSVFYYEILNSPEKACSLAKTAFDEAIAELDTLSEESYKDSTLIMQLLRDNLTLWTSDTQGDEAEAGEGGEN
p97 confirm = human p97 ATPase inhibition, confirmation | AID 1517 | recombinant p97 ATPase, Kinase-Glo ATP luminescence | shares compounds with p97 inhibitor | inhibition, % at 8 µM | 760 tested, 44% active;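 active = percent inhibition of p97 ATPase above a set limit, the primary screen's mean plus 3 SD, cut at about 15% in these data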
A number is an active result; – = inactive; · = no result shown; [ ] = dose if it differs, or a comment.

SMILES | PERK inh | p97 inhibitor | eIF4E 4G PPI | Hck-Nef inh | Biofilm kill mix | 14-3-3 Bad inh | p97 confirm
CCCCOc1ccc(-c2nc(-c3cccnc3)no2)cc1 | – | – | – | – | · | 160[fluorescence artefact?] | ·
O=C(O)/C=C/c1ccc(S(=O)(=O)N2CCN(CCN3C(=O)C4C5C=CC(C5)C4C3=O)CC2)cc1 (stereo not drawn) | – | – | – | – | – | – | ·
CC1(C)CC(=O)c2c(O)cc(OCc3ccc(Br)cc3)cc2O1 | – | – | – | – | · | – | ·
CCc1ccc(C2C(C#N)=C(N)SC(N)=C2C#N)s1 | – | – | – | – | · | – | ·
CC(=O)Nc1cccc(-c2nc3ccc(NC(C)=O)cc3s2)c1 | – | 16 | – | – | – | – | –
COc1ccc(-c2noc(-c3ccc(Br)o3)n2)cc1OC | – | – | – | – | · | – | ·
C/C(=N\N=C(N)N)c1cccc(Cl)c1 | – | – | – | – | – | – | ·
Cc1ccc(-c2nc(Nc3ccc(N4CCOCC4)cc3)c3ccccc3n2)cc1 | – | 15 | – | – | – | – | –
CCOc1ccc(Nc2nnc(SCc3nc4ccccc4c(=O)[nH]3)s2)cc1 | – | – | – | – | – | – | ·
Cc1ccc(S(=O)(=O)CCC(=O)Nc2ccc(F)cc2)cc1 | – | – | – | – | – | – | ·
CCS(=O)(=O)Nc1c(C(=O)O)[nH]c2ccccc12 | – | 20 | – | – | · | – | –
CC(N)(C(=O)O)c1cccc(OCc2cccc(Cl)c2)c1 (stereo not drawn) | – | – | – | – | – | – | ·
COC(=O)C1=C(C)N(c2ccc(F)cc2)/C(=C/c2ccc(O)cc2)C1=O | – | – | – | – | – | – | ·
COc1cc(CNc2ccc(O)cc2)cc(Br)c1OCc1ccccc1F | – | 15 | – | – | – | – | –
CCCCn1nc(CC(=O)NCCN(CC)CC)c2ccccc2c1=O | – | – | – | – | – | – | ·
COCCCNC(=O)c1cccn2c(=O)c3cc4ccccc4cc3nc12 | – | 15 | – | – | · | – | –
Cc1cc(Br)c(OCC(=O)NN)c2c1CCC2 | – | – | – | – | – | – | ·
CC1=Nc2ccccc2/C1=C/c1c(N)n2c(S(=O)(=O)C(C)C)nsc2nc1=O | – | 22 | – | – | – | – | 36
CCOC(=O)Cc1n[nH]c(=O)c2ccccc12 | – | – | – | – | – | – | ·
CC(NCCN(C)C)C(=O)C12CC3CC(CC(C3)C1)C2 (stereo not drawn) | – | – | – | – | – | – | ·
CCOC(=O)c1[nH]c2ccc(Br)cc2c1NC(=O)CCN1CCC(C(=O)OCC)CC1 | – | 18 | – | – | · | – | 16
Cc1ccc(-c2nc3c(c(=O)c4ccccc4n3C)c(=O)n2Cc2ccco2)cc1 | – | 48.2 | – | – | – | – | 16.5
CCCn1nc([N+](=O)[O-])c(C(C#N)c2nc3ccccc3s2)c(Cl)c1=O (stereo not drawn) | – | 16.6 | – | – | · | – | 21.0
Cc1nc2ccccc2n1CC(=O)NCCN1CCCC1 | – | 35.4 | – | – | · | – | –
O=C(Cn1c(=O)oc2ccccc21)N1CCOCC1 | – | – | – | – | – | – | ·
SMILES | PERK inh | p97 inhibitor | eIF4E 4G PPI | Hck-Nef inh | Biofilm kill mix | 14-3-3 Bad inh | p97 confirm
Cc1ccc(C(=O)NC(=C(Cl)Cl)S(=O)(=O)c2ccc(Cl)cc2)cc1 | – | 17 | – | – | – | – | 23
Cc1csc(NC(=O)CSCC(=O)O)c1-c1nc2ccccc2s1 | – | 16 | – | – | – | – | 19
CCOC(=O)c1ccc(NC(=O)Cn2c(-c3nonc3N)nc3ccccc32)cc1 | – | – | – | – | – | – | ·
CCOC(=O)c1cnc2c(-c3ccc(Cl)cc3)cnn2c1C | – | – | – | – | – | – | ·
Cc1cccn2c(CN3CCNC(=O)CC3)c(C(=O)N(C)CCc3ccccc3)nc12 | – | – | – | – | – | – | ·
N#Cc1c(NC(=O)c2ccc(Br)o2)n(-c2ccccc2)c2nc3ccccc3nc12 | – | 46.6 | – | – | – | – | 41.0
CC(C)OCCCNC(=O)CNC(=O)c1ccc(Cl)c(Cl)c1 | – | – | – | – | – | – | ·
O=S(=O)(Nc1cc2nc3ccccc3nc2n1Cc1ccccc1)c1ccc(Cl)cc1 | – | 31 | – | – | – | – | 43
CN(C)CC(O)COC(c1ccccc1)c1ccccc1 (stereo not drawn) | – | – | – | – | – | – | ·
O=C(N/N=C/c1ccc(N2CCCC2)c([N+](=O)[O-])c1)c1cccnc1 | – | – | – | – | – | – | ·
CCC(NC(=O)Nc1ccc(O)cc1)(C(F)(F)F)C(F)(F)F | – | 37 | – | – | · | – | –
O=C(O)CSCC(=O)Nc1ccc(-c2nc3ccccc3s2)cc1 | – | – | – | – | – | – | ·
NC(=O)N/N=C/c1cc(Br)ccc1OC(=O)c1ccccc1 | – | 16 | – | – | – | – | 23
Cn1nc(C(=O)NCCOc2ccccc2)c2ccccc2c1=O | – | – | – | – | – | 75 | ·
O=C(Nc1cccc(F)c1)c1c(O)c2cccc3c2n(c1=O)CCC3 | – | 17.7 | – | – | – | – | –
O=c1ccn(-c2ccccc2)[nH]1 | – | – | – | – | – | – | ·
O=C1S/C(=C\C=C\c2ccco2)C(=O)N1c1ccccc1 | – | – | – | – | – | – | ·
O=c1cc(CSc2nc(NCc3ccccc3)c3ccccc3n2)nc2ccc(Cl)cn12 | – | – | – | – | – | – | ·
CCOC(=O)c1cc(-c2ccccc2)sc1NC(=O)CC(C)C | – | – | – | – | · | 74 | ·
NC(=O)CC1Nc2cccc3cccc(c23)NC1=O (stereo not drawn) | – | 35 | – | – | – | – | –
COc1ccc2[nH]c3nc(SCc4nnc(-c5ccccc5)o4)nnc3c2c1 | – | – | – | – | · | 74 | ·
O=C(O)c1cccc(CN2C(=O)SC(Nc3cccc4ccccc34)C2=O)c1 (stereo not drawn) | – | 17 | – | – | – | – | –
CCN(c1ccccc1)S(=O)(=O)c1ccc(Cl)c(NC(=O)CSc2n[nH]c(N)n2)c1 | – | – | – | – | – | – | ·
CCN(C(=S)Nc1ccc(Oc2ccccc2)cc1)c1ccccc1 | – | – | – | – | – | – | ·
CCOC(=O)N1CCC(N(CCN(C)C)C(=S)Nc2ccc(Oc3ccccc3)cc2)CC1 | – | – | – | – | – | – | ·
SMILES | PERK inh | p97 inhibitor | eIF4E 4G PPI | Hck-Nef inh | Biofilm kill mix | 14-3-3 Bad inh | p97 confirm
CCOC(=O)N1CCN(C(=O)C2CCN(Cc3ccc(O)c(OCC)c3)CC2)CC1 | – | – | – | – | – | – | ·
O=C(CNc1ccccc1OC(F)F)N1CCc2ccccc21 | – | – | – | – | – | – | ·
Clc1ccc(CNc2ccc(CNc3ncn[nH]3)cc2)c(Cl)c1 | – | – | – | – | – | – | ·
COCCn1c(SCC#N)nnc1-c1ccc([N+](=O)[O-])cc1 | – | – | – | – | – | – | ·
CCOCCCn1c(=N)c(C(N)=S)cc2c(=O)n3cccc(C)c3nc21 | – | – | – | – | · | – | ·
COc1ccc2nc(NC(=O)CCN3C(=S)NC(C)(C)CC3C)sc2c1 (stereo not drawn) | – | – | – | – | – | – | ·

Screening data as filed in PubChem BioAssay.
